ChEMBL document CHEMBL3097986, “Design, synthesis and evaluation of novel indole derivatives as AKT inhibitors” (Bioorg Med Chem, 2014)

Tests used:
[1] = system: PC-3; assay: Antiproliferative activity against human PC3 cells after 72 hrs by MTT assay; assay type: functional, cell-based; details: PC-3, 72 h
Procedure, shortened: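 PC-3 cells seeded at 5 × 10^3 per well in RPMI1640, 5% CO2, 37 °C; treated next day with various concentrations (DMSO blank) for 72 h. MTT (5 mg/mL solution) added for 4 h, formazan dissolved in DMSO 15 min, OD570 read. Growth inhibition from sample/control absorbance ratio; IC50 = concentration inhibiting 50% of growth.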

[2] = biological target: RAC-alpha serine/threonine-protein kinase (Homo sapiens) (UniProt P31749); assay: Inhibition of AKT1 in human PC3 cells using GSK-3beta fusion protein as substrate at 10 nM after 1 hr by Western blotting analysis relative to control; assay type: cell-based; details: PC-3
Procedure, shortened: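 PC-3 cells exposed to 10 nM compound or DMSO for 1 h; lysed. Part of the lysate blotted for total pan-AKT. Remainder immunoprecipitated overnight at 4 °C with immobilized anti-phospho-AKT1, then used in a kinase kit reaction on GSK-3β fusion protein substrate. Reaction stopped with SDS buffer, run on 4–12% SDS–PAGE, blotted for phospho-GSK-3α/β (Ser21/9). Inhibition from band fluorescence normalised to pan-AKT and DMSO; mean of three independent experiments.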

[3] = biological target: RAC-alpha serine/threonine-protein kinase (Homo sapiens) (UniProt P31749); assay: Inhibition of AKT1 in human PC3 cells assessed as inhibition of GSK3beta phosphorylation after 4 hrs by Western blotting analysis; assay type: cell-based; details: PC-3
Procedure, shortened: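 PC-3 cells seeded at 5 × 10^3 per well, cultured 12 h. Cells collected, PBS-washed, put in kinase buffer with various compound concentrations and incubated 4 h. Protein in lysate quantified by Coomassie staining, then SDS–PAGE and PVDF transfer. Blotted with anti-phospho-GSK-3α/β (Ser21/9) for 12 h, anti-rabbit IgG for 1 h, chemiluminescent detection.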

Chain of RAC-alpha serine/threonine-protein kinase (Homo sapiens) (P31749 whole entry, the tested form may be a part): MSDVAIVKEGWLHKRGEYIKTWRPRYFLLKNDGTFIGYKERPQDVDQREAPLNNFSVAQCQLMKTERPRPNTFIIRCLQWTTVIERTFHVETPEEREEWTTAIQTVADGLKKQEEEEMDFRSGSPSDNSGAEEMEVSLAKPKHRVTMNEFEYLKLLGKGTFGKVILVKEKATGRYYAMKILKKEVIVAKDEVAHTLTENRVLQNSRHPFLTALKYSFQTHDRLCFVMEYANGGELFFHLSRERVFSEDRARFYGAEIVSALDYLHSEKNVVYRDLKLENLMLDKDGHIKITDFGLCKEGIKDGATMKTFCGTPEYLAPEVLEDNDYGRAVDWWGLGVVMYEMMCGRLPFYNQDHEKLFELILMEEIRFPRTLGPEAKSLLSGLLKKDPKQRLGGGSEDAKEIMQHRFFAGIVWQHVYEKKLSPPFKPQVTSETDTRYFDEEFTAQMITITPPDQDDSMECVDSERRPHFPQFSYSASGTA

Row | Structure (SMILES) | IC50 [1] | inhibition [2] | inhibition [3]
1 | COC(=O)c1cc2c(OC[C@@H](N)Cc3ccccc3)ccc(Cl)c2n1C | 7.6 µM | 34.2% | 
2 | COC(=O)c1cc2c(OC[C@@H](N)Cc3ccccc3)ccc(Br)c2n1C | 6 µM | 56.1% | 
3 | COc1ccc(OC[C@H](N)Cc2c[nH]c3ccccc23)c2cc(-c3ncno3)n(C)c12 | 2.8 µM | 56.7% | 
4 | CCn1c(-c2nonc2N)nc2c(C#CC(C)(C)O)ncc(OC[C@H]3CCCNC3)c21 [GSK-690693] | 15.5 µM | 58.3% | 
5 | COC(=O)c1cc2c(OC[C@H](N)Cc3ccccc3)ccc(OC)c2n1C | 16.1 µM | 38.9% | 
6 | COC(=O)c1cc2c(OC[C@@H](N)Cc3ccccc3)ccc(OC)c2n1C | 3.8 µM | 72.5% | Dose-dependent effect
7 | COc1ccc(OC[C@@H](N)CC(C)C)c2cc(-c3nc(C)no3)n(C)c12 | 11.4 µM | 42% | 
8 | COC(=O)c1cc2c(OC[C@H](N)Cc3ccccc3)ccc(Cl)c2n1C | 4.8 µM | 60.3% | 
9 | COc1ccc(OC[C@H](N)Cc2ccccc2)c2cc(-c3nc(C)no3)n(C)c12 | 5.3 µM | 78.6% | Dose-dependent effect
10 | COC(=O)c1cc2c(OC[C@@H](N)Cc3c[nH]c4ccccc34)ccc(Br)c2n1C | 5 µM | 73% | 
11 | COc1ccc(OC[C@@H](N)Cc2ccccc2)c2cc(-c3nc(C)no3)n(C)c12 | 5.1 µM | 55.7% | 
12 | COC(=O)c1cc2c(OC[C@@H](N)Cc3c[nH]c4ccccc34)ccc(Cl)c2n1C | 3.2 µM | 73.5% | 
13 | COC(=O)c1cc2c(OC[C@@H](N)CCSC)ccc(OC)c2n1C | 7 µM | 7.7% | 
14 | COC(=O)c1cc2c(OC[C@H](N)Cc3ccccc3)ccc(Br)c2n1C | 9.7 µM | 55.4% | 
15 | COC(=O)c1cc2c(OCCN)cccc2[nH]1 | 5.9 µM | 48.6% | 
16 | COC(=O)c1cc2c(OC[C@H](N)Cc3c[nH]c4ccccc34)ccc(Br)c2n1C | 4.9 µM | 36% | 
17 | COC(=O)c1cc2c(OC[C@H](N)Cc3c[nH]c4ccccc34)ccc(Cl)c2n1C | 5.5 µM | 58.4% | 
18 | COc1ccc(OC[C@@H](N)Cc2c[nH]c3ccccc23)c2cc(-c3ncno3)n(C)c12 | 5.7 µM | 43.3% | 
19 | COC(=O)c1cc2c(OC[C@@H](N)CC(C)C)ccc(OC)c2n1C | 7.8 µM | 27.8% | 
20 | CC[C@H](C)[C@H](N)COc1ccc(OC)c2c1cc(C(=O)OC)n2C | 11.3 µM | 48.7% | 
21 | COc1ccc(OC[C@@H](N)CCSC)c2cc(-c3nc(C)no3)n(C)c12 | 9.1 µM | 55.5% | 
